CHRM1 agonist = activates human CHRM1 receptor. P11229. CHO-K1 hM1, Fluo-8 calcium fluorescence, agonist mode; 0% DMSO, 100% acetylcholine EC100. activation, % at 3 µM. 360,000 compounds, 0.33% hits;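 active means activation above the run's mean compound activation plus 3 SD, cut at about 16% in these data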;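 further: peak over basal fluorescence ratio within a 140 s kinetic read after compound addition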
CHRM1 antagonist = human CHRM1 antagonism | CHO-K1 hM1, Fluo-8 calcium fluorescence, ACh EC80 antagonist | inhibition, % at 3 µM | 360,000 compounds, 1.3% hits | AID 588852;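 active means percent inhibition above its own plate's cutoff, namely the mean of that plate's compound wells plus 3 SD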;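 further: peak over basal fluorescence ratio during 140 s after agonist addition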
CHRM5 antagonist = antagonists of human muscarinic M5 receptor (CHRM5); P08912; CHO-hM5 cells, Fluo-8 calcium fluorescence, ACh EC80; inhibition, % at 3 µM; 360,000 compounds, 0.59% hits;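 active means inhibition above a per-plate cutoff, the mean of that plate's test compounds plus 3 SD, cut at about 27% in these data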
Target sequence (P08912 whole entry, looked up): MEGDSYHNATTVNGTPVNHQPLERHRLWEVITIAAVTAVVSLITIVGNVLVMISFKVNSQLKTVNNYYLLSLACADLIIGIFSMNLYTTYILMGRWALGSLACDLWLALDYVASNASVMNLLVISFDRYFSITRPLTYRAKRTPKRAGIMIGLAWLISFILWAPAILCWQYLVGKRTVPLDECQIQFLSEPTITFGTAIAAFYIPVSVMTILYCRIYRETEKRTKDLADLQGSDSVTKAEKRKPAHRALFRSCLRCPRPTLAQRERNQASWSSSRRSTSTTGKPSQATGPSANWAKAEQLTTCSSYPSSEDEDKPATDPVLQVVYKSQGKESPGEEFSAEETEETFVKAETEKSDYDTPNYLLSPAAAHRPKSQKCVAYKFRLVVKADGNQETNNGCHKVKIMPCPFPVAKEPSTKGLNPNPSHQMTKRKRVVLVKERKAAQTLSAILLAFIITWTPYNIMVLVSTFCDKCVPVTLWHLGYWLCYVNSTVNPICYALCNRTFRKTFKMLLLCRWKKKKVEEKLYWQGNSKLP
CHRM1 PAM = positive allosteric modulators of human M1 muscarinic receptor. P11229. CHO-K1 hM1, Fluo-8 calcium fluorescence, ACh EC20; 0% = ACh EC20, 100% = maximal ACh. activation, % at 3 µM. 360,000 compounds, 0.088% hits. AID 588819; in the data active means activation above about 19%, passing the limit was not always enough
M5 PAM = positive allosteric modulators of human muscarinic M5 receptor; P08912; CHO-K1 hM5, Fluo-8 calcium, ACh EC20 PAM; 0% = ACh EC20, 100% = ACh EC100; activation, % at 3 µM; 360,000 compounds, 0.3% hits; AID 624038;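 active means activation above the run cutoff, the mean activation of all test compounds plus 3 SD, cut at about 18% in these data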
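system = human M5 receptor in CHO-K1 cells | reagent = EC20 acetylcholine as agonist stimulus | compound dosing = single-point, 3 µM nominal | incubation = Fluo-8 loading 80 min at 37 °C plus 30 min room temperature | detection = Fluo-8 calcium dye fluorescence, kinetic read | benchmarks = low control EC20 acetylcholine (0%), high control EC100 acetylcholine (100%)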
M5 ag = CHRM5 agonism in calcium assay. CHO-K1 hM5 cells, Fluo-8 calcium fluorescence; 0% DMSO wells, 100% maximal acetylcholine response. P08912. activation, % at 3 µM. 360,000 compounds, 0.19% hits;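 active means activation above the run's mean over test compounds plus 3 SD, cut at about 23% in these data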;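 further: signal is peak over basal fluorescence ratio across the kinetic read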
Numbers stand for hits; n = inactive; x = no result given. Only some compounds are listed: those with a hit (about 2% of all), similar ones and a draw of the others.

SMILES	CHRM1 agonist	CHRM1 antagonist	CHRM5 antagonist	CHRM1 PAM	M5 PAM	M5 ag
Cc1cc(C2CC(=O)Nc3ccccc3S2)c(C)s1 (stereo not given)	n	n	n	n	n	n
NC(=O)c1ccccc1N/C=C/C(=O)c1ccc(Cl)cc1Cl	n	n	n	n	47	n
CC(=O)Nc1ccc(NC(=O)CSc2nnc3ccc(-c4cccnc4)nn23)cc1	n	20	n	n	n	n
Cc1nc2scc(C)n2c(=O)c1S(=O)(=O)NCCc1ccc(Cl)cc1	n	n	n	n	n	n
CCOc1ccc(-c2c(C(=O)N/N=C(\C)c3ccco3)nnn2-c2nonc2N)cc1	n	n	n	n	n	n
CCc1nc2c(OCc3c(C)noc3C)cccn2c1N(C)C(=O)C(C)C	n	n	n	n	n	n
COC(=O)c1ccc(CSc2nc3ccccc3c(=O)n2CC(C)C)o1	n	n	n	n	n	n
CCOC(=O)C1CCCN(C(=O)Nc2cccc(Cl)c2)C1 (stereo not given)	55	n	n	n	n	n
CCOC(=O)C1CCCN(CCC(=O)Nc2cc(C)cc(C)c2)C1 (stereo not given)	21	n	n	n	n	n
COc1ccc(-c2csc(N(CCCN(C)C)C(=O)c3cccs3)n2)cc1	n	29.8	37.9	n	n	n
COc1ccccc1-c1cnc(C(O)c2ccc(CN3CCCC3)cc2)[nH]1 (stereo not given)	n	n	n	n	n	n
COc1cc(C(=O)COC(=O)c2ccc3c(c2)OCCO3)cc(OC)c1OC	n	n	n	n	n	n
CN1CCN(c2cc(CNC[C@H]3O[C@@H](n4cnc5c(=O)[nH]c(N)nc54)[C@H](O)[C@@H]3O)ccc2F)CC1	n	n	n	n	n	n
CCCSc1ccc([C@H]2N[C@@](C)(C(=O)OC)[C@H]3C(=O)N(C)C(=O)[C@@H]23)cc1	n	n	n	n	n	n
CC(=O)Nc1ccc(-c2noc(-c3csc([C@@H]4C[C@H](O)[C@@H](CO)O4)n3)n2)cc1	n	n	n	n	n	n
COc1ccccc1C(CNC(=O)c1ccc(S(=O)(=O)N2CCCCC2)cc1)N(C)C (stereo not given)	n	n	n	n	n	n
CCn1ccnc1CN(C)C(=O)c1ccc(OC2CCN(CCc3ccccc3)CC2)cc1	n	n	47	n	n	n
CCc1nc2ccc(C(=O)N3CCCC(C(N)=O)C3)cn2c1N(C)Cc1ccc(OC)cc1 (stereo not given)	n	39	n	n	n	n
Cc1cc(N2CCCCCC2)nc2ccc(F)cc12	30.6	n	n	n	n	n
COc1ccc(OC)c(C(=O)Cn2c3[n+](c4ccc(C(F)(F)F)cc42)CCCCC3)c1	n	n	n	n	n	n
COc1cc(CSc2nnnn2-c2ccc(C)cc2)cc(OC)c1OC	n	n	31	n	n	n
O=C(Nc1ccc(N2CCCC2)cc1)c1ccc(Br)cc1	n	n	n	n	n	n
O=C(CN1CCN(S(=O)(=O)c2ccc(F)cc2)CC1)c1ccc(O)c(O)c1	n	n	n	n	n	n
COc1ccc(-c2c[n+]3c4n2CCCCC4=C(c2ccc(Br)cc2)C3)cc1	n	34.8	n	n	n	n
O=C1NC[C@@H](CCCCN2C[C@H](Cc3ccccc3)N(CCc3ccccc3)C(=O)C2=O)N(CCc2ccccc2)C1=O	x	x	n	x	n	n
CCN(CC)C(=O)N1c2ccccc2Sc2ccccc21	n	n	n	n	n	n
Cc1ccc(CN2C(=O)C(CC(C)C)Nc3ncnc(N4CCN(c5ccccn5)CC4)c32)cc1 (stereo not given)	n	34	n	n	n	n
CCCOc1ccc(C(C(=O)OCCN(CC)CC)c2ccccc2)cc1 (stereo not given)	n	98	55	n	n	n
CCC(O)CNC(=O)NC(=C(Cl)Cl)c1ccc(C)c(F)c1 (stereo not given)	n	n	n	n	22	n
CC(C)CN(C(=O)c1cccc(S(=O)(=O)N2CCN(Cc3ccccc3)CC2)c1)C1CCS(=O)(=O)C1 (stereo not given)	n	n	n	25	n	n
